Key:
Conditions in all cases: stereoisomer not certain
OR5M8 (Homo sapiens) = target: T1, OR5M8 (Homo sapiens) (UniProt Q8NGP6)
T1 sequence (whole entry): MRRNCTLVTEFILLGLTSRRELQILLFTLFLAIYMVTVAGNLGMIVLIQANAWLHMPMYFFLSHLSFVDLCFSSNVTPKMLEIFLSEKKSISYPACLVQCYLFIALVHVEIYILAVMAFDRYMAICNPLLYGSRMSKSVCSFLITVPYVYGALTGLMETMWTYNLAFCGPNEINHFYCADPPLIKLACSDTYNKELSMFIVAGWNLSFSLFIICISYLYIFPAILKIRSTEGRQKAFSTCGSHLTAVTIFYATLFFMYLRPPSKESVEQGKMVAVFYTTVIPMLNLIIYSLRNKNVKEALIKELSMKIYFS
In short: (§1)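 Transient luciferase assays in mammalian cell lines were common, though methods varied by source. The values come from published papers and their supplementary material, with extra details from the original authors when needed. Responsive refers to a measured signal the original authors judged statistically different from baseline, and non-responsive (inactive) to the remainder.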

OR5M9 (Homo sapiens) = target: T2, OR5M9 (Homo sapiens) (UniProt Q8NGP3)
T2 sequence (whole entry): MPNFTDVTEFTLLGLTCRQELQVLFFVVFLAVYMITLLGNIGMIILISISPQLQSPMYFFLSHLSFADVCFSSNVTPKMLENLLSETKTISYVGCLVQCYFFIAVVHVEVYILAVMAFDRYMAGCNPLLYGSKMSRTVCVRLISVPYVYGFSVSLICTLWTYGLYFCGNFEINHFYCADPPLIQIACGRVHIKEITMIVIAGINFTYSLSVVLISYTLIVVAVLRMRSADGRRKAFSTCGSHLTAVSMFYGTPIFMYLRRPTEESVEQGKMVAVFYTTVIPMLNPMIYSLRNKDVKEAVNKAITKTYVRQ
In short: as §1

OR5P2 (Homo sapiens) = target: T3, OR5P2 (Homo sapiens) (UniProt Q8WZ92)
T3 sequence (whole entry): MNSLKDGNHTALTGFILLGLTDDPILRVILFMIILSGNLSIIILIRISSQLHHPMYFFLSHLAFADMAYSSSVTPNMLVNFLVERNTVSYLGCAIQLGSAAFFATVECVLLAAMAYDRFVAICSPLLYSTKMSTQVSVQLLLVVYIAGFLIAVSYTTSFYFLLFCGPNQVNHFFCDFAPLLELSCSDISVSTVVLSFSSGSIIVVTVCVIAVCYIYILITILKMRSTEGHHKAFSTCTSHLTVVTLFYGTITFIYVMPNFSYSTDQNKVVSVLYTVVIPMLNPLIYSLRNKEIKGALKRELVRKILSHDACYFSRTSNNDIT
In short: as §1

OR5P3 (Homo sapiens) = target: T4, OR5P3 (Homo sapiens) (UniProt Q8WZ94)
T4 sequence (whole entry): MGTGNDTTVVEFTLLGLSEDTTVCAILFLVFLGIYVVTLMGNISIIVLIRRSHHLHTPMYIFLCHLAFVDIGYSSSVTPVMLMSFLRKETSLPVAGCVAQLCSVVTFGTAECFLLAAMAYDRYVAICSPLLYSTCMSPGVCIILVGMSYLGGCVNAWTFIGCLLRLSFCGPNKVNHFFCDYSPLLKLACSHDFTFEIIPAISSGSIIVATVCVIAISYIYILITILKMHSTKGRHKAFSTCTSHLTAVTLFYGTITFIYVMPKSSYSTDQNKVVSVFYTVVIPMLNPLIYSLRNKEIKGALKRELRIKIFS
In short: as §1

OR5T1 (Homo sapiens) = target: T5, OR5T1 (Homo sapiens) (UniProt Q8NG75)
T5 sequence (whole entry): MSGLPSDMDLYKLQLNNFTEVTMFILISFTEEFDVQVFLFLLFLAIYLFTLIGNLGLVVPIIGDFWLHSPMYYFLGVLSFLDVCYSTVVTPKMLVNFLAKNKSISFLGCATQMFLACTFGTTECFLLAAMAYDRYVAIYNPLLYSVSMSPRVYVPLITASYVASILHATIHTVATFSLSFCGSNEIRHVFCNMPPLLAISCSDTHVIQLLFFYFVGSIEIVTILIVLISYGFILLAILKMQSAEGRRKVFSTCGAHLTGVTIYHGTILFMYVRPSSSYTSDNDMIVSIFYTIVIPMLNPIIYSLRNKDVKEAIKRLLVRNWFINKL
In short: as §1

OR5T2 (Homo sapiens) = target: T6, OR5T2 (Homo sapiens) (UniProt Q8NGG2)
T6 sequence (whole entry): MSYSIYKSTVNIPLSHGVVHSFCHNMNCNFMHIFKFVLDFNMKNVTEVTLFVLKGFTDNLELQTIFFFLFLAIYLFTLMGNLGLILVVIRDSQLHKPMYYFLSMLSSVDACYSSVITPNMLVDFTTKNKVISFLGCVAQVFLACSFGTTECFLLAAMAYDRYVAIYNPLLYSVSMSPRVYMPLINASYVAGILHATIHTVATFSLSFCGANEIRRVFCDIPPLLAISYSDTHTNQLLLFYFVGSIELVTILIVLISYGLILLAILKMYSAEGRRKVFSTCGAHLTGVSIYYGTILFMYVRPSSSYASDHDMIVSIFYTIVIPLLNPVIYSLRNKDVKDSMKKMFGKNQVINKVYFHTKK
In short: as §1

OR5T3 (Homo sapiens) = target: T7, OR5T3 (Homo sapiens) (UniProt Q8NGG3)
T7 sequence (whole entry): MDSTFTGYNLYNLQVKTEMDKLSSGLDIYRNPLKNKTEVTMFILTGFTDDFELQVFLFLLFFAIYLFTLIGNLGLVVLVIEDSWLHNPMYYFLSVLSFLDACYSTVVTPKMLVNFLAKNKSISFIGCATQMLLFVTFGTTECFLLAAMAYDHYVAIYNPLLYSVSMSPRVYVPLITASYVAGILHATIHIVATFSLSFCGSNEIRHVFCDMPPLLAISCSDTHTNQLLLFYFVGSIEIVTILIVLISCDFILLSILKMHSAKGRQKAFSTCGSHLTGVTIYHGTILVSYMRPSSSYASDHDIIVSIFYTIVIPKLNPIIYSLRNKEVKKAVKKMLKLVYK
In short: as §1

OR5V1 (Homo sapiens) = target: T8, OR5V1 (Homo sapiens) (UniProt Q9UGF6)
T8 sequence (whole entry): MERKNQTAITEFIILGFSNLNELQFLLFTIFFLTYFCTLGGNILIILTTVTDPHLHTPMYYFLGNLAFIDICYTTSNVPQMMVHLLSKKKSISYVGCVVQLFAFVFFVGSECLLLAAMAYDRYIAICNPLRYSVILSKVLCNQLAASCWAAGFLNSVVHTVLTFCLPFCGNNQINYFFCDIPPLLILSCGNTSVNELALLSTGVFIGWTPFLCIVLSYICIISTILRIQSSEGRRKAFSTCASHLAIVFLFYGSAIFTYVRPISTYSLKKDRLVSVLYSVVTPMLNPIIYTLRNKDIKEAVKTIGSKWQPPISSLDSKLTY
In short: as §1

OR5W2 (Homo sapiens) = target: T9, OR5W2 (Homo sapiens) (UniProt Q8NH69)
T9 sequence (whole entry): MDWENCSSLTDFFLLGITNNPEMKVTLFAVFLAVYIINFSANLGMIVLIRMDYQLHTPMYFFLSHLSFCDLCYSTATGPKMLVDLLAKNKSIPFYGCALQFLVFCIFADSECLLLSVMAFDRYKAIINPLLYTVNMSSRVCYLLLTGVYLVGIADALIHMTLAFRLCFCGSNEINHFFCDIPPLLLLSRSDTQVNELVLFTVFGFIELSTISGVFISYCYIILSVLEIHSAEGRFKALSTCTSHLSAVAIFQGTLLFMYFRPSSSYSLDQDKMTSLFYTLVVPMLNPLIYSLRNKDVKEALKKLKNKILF
In short: as §1

OR6A2 (Homo sapiens) = target: T10, OR6A2 (Homo sapiens) (UniProt O95222)
T10 sequence (whole entry): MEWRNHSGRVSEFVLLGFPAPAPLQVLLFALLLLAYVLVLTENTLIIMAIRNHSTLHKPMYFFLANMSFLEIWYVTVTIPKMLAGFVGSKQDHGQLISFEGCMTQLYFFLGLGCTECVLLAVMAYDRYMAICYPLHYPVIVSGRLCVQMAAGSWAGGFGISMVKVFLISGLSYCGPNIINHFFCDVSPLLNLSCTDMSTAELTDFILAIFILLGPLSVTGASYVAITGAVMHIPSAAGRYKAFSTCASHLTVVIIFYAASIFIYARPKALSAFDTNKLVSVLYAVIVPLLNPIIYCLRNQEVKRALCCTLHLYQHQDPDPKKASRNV
In short: as §1

OR6B1 (Homo sapiens) = target: T11, OR6B1 (Homo sapiens) (UniProt O95007)
T11 sequence (whole entry): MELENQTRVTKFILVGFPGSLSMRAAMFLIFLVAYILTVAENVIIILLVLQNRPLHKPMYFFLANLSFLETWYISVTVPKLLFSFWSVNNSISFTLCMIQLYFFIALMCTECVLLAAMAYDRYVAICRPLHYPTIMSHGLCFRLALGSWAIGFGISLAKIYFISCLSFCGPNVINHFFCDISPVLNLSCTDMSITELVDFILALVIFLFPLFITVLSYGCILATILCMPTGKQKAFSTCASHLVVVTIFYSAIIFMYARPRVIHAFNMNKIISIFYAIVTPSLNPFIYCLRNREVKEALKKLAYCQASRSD
In short: as §1

OR6B2 (Homo sapiens) = target: T12, OR6B2 (Homo sapiens) (UniProt Q6IFH4)
T12 sequence (whole entry): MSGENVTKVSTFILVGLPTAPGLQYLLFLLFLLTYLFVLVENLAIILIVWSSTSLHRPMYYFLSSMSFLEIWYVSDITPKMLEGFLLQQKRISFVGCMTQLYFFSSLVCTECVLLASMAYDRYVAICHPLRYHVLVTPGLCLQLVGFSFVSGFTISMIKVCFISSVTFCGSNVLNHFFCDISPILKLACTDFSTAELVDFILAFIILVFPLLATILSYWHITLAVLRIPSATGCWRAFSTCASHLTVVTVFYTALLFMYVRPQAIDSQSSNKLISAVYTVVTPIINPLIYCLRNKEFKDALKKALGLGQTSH
In short: as §1
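Also: active if original authors judged signal statistically different from baseline.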

Row | Structure (SMILES) | odorant receptor agonist call (OR5M8 (Homo sapiens)) | odorant receptor agonist call (OR5M9 (Homo sapiens)) | odorant receptor agonist call (OR5P2 (Homo sapiens)) | odorant receptor agonist call (OR5P3 (Homo sapiens)) | odorant receptor agonist call (OR5T1 (Homo sapiens)) | odorant receptor agonist call (OR5T2 (Homo sapiens)) | odorant receptor agonist call (OR5T3 (Homo sapiens)) | odorant receptor agonist call (OR5V1 (Homo sapiens)) | odorant receptor agonist call (OR5W2 (Homo sapiens)) | odorant receptor agonist call (OR6A2 (Homo sapiens)) | odorant receptor agonist call (OR6B1 (Homo sapiens)) | odorant receptor agonist call (OR6B2 (Homo sapiens))
1 | CCC(S)C(C)CO (configuration not stated) | inactive | inactive | inactive | inactive | inactive | inactive | inactive | inactive | inactive | inactive | inactive | inactive
2 | CCCCCC(S)C(C)CO (configuration not stated) | inactive | inactive | inactive | inactive | inactive | inactive | inactive | inactive | inactive | inactive | inactive | inactive
3 | CCCCCCO |  |  |  | active |  |  |  |  |  |  |  | 
4 | CC(CO)CS (configuration not stated) | inactive | inactive | inactive | inactive | inactive | inactive | inactive | inactive | inactive | inactive | inactive | inactive

Source: the M2OR odorant receptor database
